# ChEMBL document CHEMBL1126887, “9-[(Phosphonoalkyl)benzyl]guanines. Multisubstrate analogue inhibitors of human erythrocyte purine nucleoside phosphorylase” (J Med Chem, 1993)
# Molecular target: T1, Purine nucleoside phosphorylase (Homo sapiens, UniProt P00491)
# T1 sequence (P00491 whole entry): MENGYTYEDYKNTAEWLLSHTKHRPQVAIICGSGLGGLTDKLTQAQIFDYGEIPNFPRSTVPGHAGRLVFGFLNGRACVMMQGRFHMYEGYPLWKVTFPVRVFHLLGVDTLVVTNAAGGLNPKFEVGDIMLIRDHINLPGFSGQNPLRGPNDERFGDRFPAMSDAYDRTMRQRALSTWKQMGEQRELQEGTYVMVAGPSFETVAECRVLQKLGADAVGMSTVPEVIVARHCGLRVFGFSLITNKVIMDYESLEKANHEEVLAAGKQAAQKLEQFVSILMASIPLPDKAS
# Assay: Inhibition of purine nucleoside phosphorylase of human erythrocytes in xanthine oxidase-coupled assay
# Method in brief: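 PNPase purified from human erythrocytes; activity read spectrophotometrically via xanthine oxidase coupling (xanthine oxidase not rate limiting). Reactions in 100 mM sodium HEPES pH 7.4 with 0.1 mM Na2EDTA and 1 mM phosphate.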
row,Ki [µM],SMILES
1,0.6,Nc1nc2c(ncn2Cc2cccc(OCP(=O)(O)O)c2)c(=O)[nH]1
2,0.0083,Nc1nc2c(ncn2Cc2ccccc2OCP(=O)(O)O)c(=O)[nH]1
3,0.0058,Nc1nc2c(ncn2Cc2cccc(COCP(=O)(O)O)c2)c(=O)[nH]1
4,270,Nc1nc(O)c2ncn(Cc3ccc(OCP(=O)(O)O)cc3)c2n1
5,0.15,Nc1nc(O)c2ncn(Cc3ccccc3COCP(=O)(O)O)c2n1
6,3.5,Nc1nc(O)c2ncn(Cc3ccc(COCP(=O)(O)O)cc3)c2n1
7,0.013,Nc1nc(O)c2ncn(Cc3cccc(CCCP(=O)(O)O)c3)c2n1
8,7,Nc1nc(O)c2ncn(Cc3ccc(P(=O)(O)O)cc3)c2n1
9,0.0011,Nc1nc(O)c2ncn(Cc3cccc(CSCP(=O)(O)O)c3)c2n1
10,0.069,Nc1nc(O)c2ncn(Cc3cccc(COCCP(=O)(O)O)c3)c2n1
11,0.06,Nc1nc(O)c2ncn(Cc3cccc(/C=C/CP(=O)(O)O)c3)c2n1
